Screening results (PubChem)
A1 inh: caspase 3/7 activation in MEF A1-2A-BIM cells, primary screen, A1 inhibitor project, cell-based, luminescence, HTS; Caspase-Glo 3/7 luminescence, 3 h; percent of clofoctol response, vehicle zero; caspase activation, % (no concentration beside the values); 330,000 tested, 0.066% active;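 active = over half of replicate activation scores above 10%, or exactly half above 10 with the replicate mean above 10; inconclusive = replicate mean below 10 yet half the replicates above 10; inactive = over half of replicates below 10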
UPR CHOP act: activators of apoptotic CHOP UPR arm, primary screen, cell-based, CHO-CHOP luciferase reporter, luminescence, uHTS; 330,000 tested, 0.34% active; UPR activation; percent of tunicamycin response over DMSO baseline; activation, % at 10 µM;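 active = at 10 µM dose, activation of 40% or more, normalized to positive control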;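 also: 100% = tunicamycin at 10 µg/mL and 0% = DMSO alone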
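Evaluation: % reporter activation, DMSO baseline versus tunicamycin full activation; System: CHO-CHOP luciferase reporter cell line; Input: 500 cells/well; Incubation: 6 h compound treatment, 37 °C; Measured by: Steady-Glo luciferase luminescence; Dosing: one dose, 10 µM in 0.5% DMSO; Buffer or medium: F12 medium, 10% FBS; Benchmarks: positive tunicamycin 10 µg/mL, negative DMSO alone.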
MC4R barr agon: MC4R agonists recruiting beta-arrestin, primary screen, cell-based, luminescence, agonist arm of biased-ligand search; Melanocortin receptor 4 (Homo sapiens), P32245; U2OS MC4R beta-arrestin complementation; percent of melanotan II response, DMSO zero; activation, % at 8.9 µM; 360,000 tested, 0.98% active;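 active = activation above a per-plate cutoff, the mean activation of sample wells on that plate plus 3 SD, cut at about 8% in these data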
Target sequence (P32245 whole entry, looked up): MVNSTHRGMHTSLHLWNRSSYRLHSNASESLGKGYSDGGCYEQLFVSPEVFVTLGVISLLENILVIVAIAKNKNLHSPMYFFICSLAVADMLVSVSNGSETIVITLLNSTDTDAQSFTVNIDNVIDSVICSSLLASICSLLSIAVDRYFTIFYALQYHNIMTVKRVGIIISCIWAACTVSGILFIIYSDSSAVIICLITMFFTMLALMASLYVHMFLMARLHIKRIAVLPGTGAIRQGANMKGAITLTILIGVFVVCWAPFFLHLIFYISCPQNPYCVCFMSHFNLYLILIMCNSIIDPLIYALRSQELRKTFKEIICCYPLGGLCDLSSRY
MC4R antag cAMP: MC4R antagonists of cAMP signaling, primary screen, cell-based, TR-FRET, antagonist arm of biased-ligand search; Melanocortin receptor 4 (Homo sapiens), P32245; 360,000 tested, 0.48% active; AID 540295, 2011; inhibition, % at 6.5 µM; MC4R-expressing cells, MTII-stimulated cAMP, LANCE TR-FRET;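 active = inhibition above its plate's cutoff, the mean of tested wells on that plate plus 3 SD, cut at about 29% in these data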;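 also: 0% = Melanotan II alone and 100% = Melanotan II plus saturating MCL0020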
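System – human MC4R-expressing U2OS cells · Also added – Melanotan II · Dosing – one concentration, 6.5 µM nominal · Timing – 30-min compound, 1-h challenge, 1-h detection, room temperature · Measured by – Eu-cAMP/anti-cAMP TR-FRET, emission 671 nm · Replicates – singlicate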
UPR XBP1 act: activators of adaptive XBP1 UPR arm, primary screen, cell-based, CHO-XBP1 luciferase reporter, luminescence, uHTS | IRE1-XBP1 UPR activation; percent of tunicamycin response, DMSO as zero | activation, % at 20 µM | 330,000 tested, 0.33% active | AID 463104, 2010;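 active = versus positive control, 20 µM dose yields 30% or more activation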;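 also: 100% = tunicamycin at 10 µg/mL and 0% = DMSO only wells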
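Material: CHO-XBP1 cells stably carrying IRE1-XBP1-driven luciferase reporter | Medium: F12 with 10% serum | Compound dosing: 20 µM single concentration, DMSO 1% | Incubation: Overnight seeding at 37 °C, 6 h compound treatment at 37 °C | Detection: Steady-Glo luminescence read | Read-out basis: % activation of reporter signal versus tunicamycin and DMSO controls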
cAMP nonselect: nonselective cAMP signaling inhibitors, parental cells, counter-screen for MC4R biased antagonist project, cell-based, TR-FRET, U2OS, forskolin, triplicate. inhibition, % at 6.5 µM. 1,600 tested, 26% active. LANCE TR-FRET. shares compounds with MC4R antag cAMP;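 active = mean inhibition over triplicates above the low-control well mean plus 3 SD, set per campaign, cut at about 13% in these data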;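 also: signal is single emission at 671 nm which falls as cellular cAMP rises; 0% = forskolin-stimulated wells and 100% = buffer without forskolin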
MC4R antag conf: MC4R cAMP antagonists, retest, confirmation, cell-based, TR-FRET; inhibition, % at 6.5 µM; shares compounds with MC4R antag cAMP; 1,600 tested, 27% active; MC4R-expressing cells, MTII-stimulated cAMP; in the data active = inhibition above about 29%;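 also: 0% = agonist stimulated wells alone and 100% = agonist stimulated wells plus saturating reference antagonist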
An asterisk follows results filed as active; ? = inconclusive; / = no result given. Only some compounds are listed: those with a hit (about 2% of all), similar ones and a draw of the others.

SMILES	A1 inh	UPR CHOP act	MC4R barr agon	MC4R antag cAMP	UPR XBP1 act	cAMP nonselect	MC4R antag conf
Cc1cc(=O)[nH]c(N/N=C/c2c(F)c(F)c(F)c(F)c2F)n1	0	1	0	29*	1	14*	20
Cc1ccc(S(=O)(=O)N(C)C[C@H]2Oc3ncc(Br)cc3C(=O)N([C@H](C)CO)C[C@@H]2C)cc1	/	/	0	8	/	/	/
O=C(NC(Nc1nc2ccc([N+](=O)[O-])cc2s1)(C(F)(F)F)C(F)(F)F)c1ccccc1Cl	-1	25	1	33*	-1	6	18
N#Cc1ccc(S(=O)(=O)NCC(=O)OCC(=O)N2CCCC2=O)cc1	0	1	-5	34*	-2	19*	14
C[C@@H]1CN([C@H](C)CO)C(=O)CCCn2nncc2CO[C@H]1CN(C)Cc1ccc(C(F)(F)F)cc1	/	/	1	31*	/	-1	-10
CCN(CC)S(=O)(=O)c1cc(C(=O)Nc2nncs2)c(Cl)cc1Cl	1	2	-2	43*	-2	17*	43*
COc1ccc(C(=O)/C=C/c2ccccc2)c(OC)c1	1	7	-1	3	2	/	/
CCN1C(=O)[C@H]2[C@@H](c3ccc(C)cc3)N[C@]3(CCCN(Cc4ccco4)C3=O)[C@H]2C1=O	/	/	0	-1	/	/	/
O=C(CC1CCCC1)N1CCN(S(=O)(=O)c2c(F)cccc2F)CC1	/	/	1	5	/	/	/
CC(C)C(N)c1csc(Nc2ccc(S(C)(=O)=O)cc2)n1 (centres undefined)	/	/	-2	7	/	/	/
CC(=O)c1ccc(S(=O)(=O)N2CCN(C(=O)CSc3ccc(C)c(C)c3)CC2)cc1	-1	2	0	35*	5	-3	1
O=C(COC(=O)/C=C/c1ccco1)Nc1ncc(Cl)cc1Cl	0	0	-1	31*	0	-4	-18
O=C(c1cc(-c2cccc(O)c2)on1)N1CCCC1	-5	0	-1	31*	-10	0	1
CC(=O)c1sccc1NC(=O)c1ccccc1C(=O)O	0	1	0	72*	-3	29*	61*
COCCNc1nc(-c2ccccc2F)c2sc(-c3ccccc3)cc2n1	/	/	2	-4	/	/	/
C[C@@]12C(=O)N(Cc3ccccc3)CC(=O)N1[C@H]1c3ccccc3OC[C@@H]1[C@@H]2c1ccccc1	-1	1	1	29*	-2	0	4
Fc1ccc2c(c1)C(c1ccc(N3CCOCC3)cc1)=NNC(c1cccs1)=N2	-1	0	-2	5	0	/	/
O=C(O)c1cccc(-n2cccc2/C=C2/NC(=O)N(c3cccc(Cl)c3)C2=O)c1	0	0	-3	2	1	/	/
CCCCCC(=O)N1C[C@@H](n2cc(C3CC3)nn2)[C@H](O)C[C@@H]1c1ccc(Cl)cc1	/	/	1	2	/	/	/
Cc1ccc(O)c(NC(=O)c2noc3c2CCCCC3)c1	1	4	-2	31*	2	-3	-10
COc1cc(/C=C/CNC[C@H]2O[C@@H](n3cc(C)c(=O)[nH]c3=O)C[C@@H]2O)ccc1O	/	/	-1	-1	/	/	/
